# Experimental data taken from ChEMBL document CHEMBL2417510, “Stereoselective pharmacodynamic and pharmacokinetic analysis of sec-Butylpropylacetamide (SPD), a new CNS-active derivative of valproic acid with unique activity against status epilepticus” (J Med Chem, 2013).
# How the values were obtained:
# Mus musculus [1] = assay: Teratogenicity in SWV/Fnn mouse assessed as fetuses with neural tube defects at 141 mg/kg, ip on day 8.5 of gestation relative to vehicle-treated control; format: toxicity, organism-based; design: dose 141 mg/kg, route intraperitoneal; conditions: in vivo
# Mus musculus [2] = assay: Teratogenicity in SWV/Fnn mouse assessed as fetuses with neural tube defects at 283 mg/kg, ip on day 8.5 of gestation relative to vehicle-treated control; format: toxicity, organism-based; design: dose 283 mg/kg, route intraperitoneal; conditions: in vivo
# Mus musculus [3] = assay: Teratogenicity in SWV/Fnn mouse assessed as normal fetuses at 141 mg/kg, ip on day 8.5 of gestation (reference value: 100 %); format: toxicity, organism-based; design: dose 141 mg/kg, route intraperitoneal; conditions: in vivo
# Mus musculus [4] = assay: Teratogenicity in SWV/Fnn mouse assessed as normal fetuses at 283 mg/kg, ip on day 8.5 of gestation (reference value: 100 %); format: toxicity, organism-based; design: dose 283 mg/kg, route intraperitoneal; conditions: in vivo
# Mus musculus [5] = assay: Teratogenicity in SWV/Fnn mouse assessed as live fetuses at 141 mg/kg, ip on day 8.5 of gestation (reference value: 93.7 %); format: toxicity, organism-based; design: dose 141 mg/kg, route intraperitoneal; conditions: in vivo
# Mus musculus [6] = assay: Teratogenicity in SWV/Fnn mouse assessed as live fetuses at 283 mg/kg, ip on day 8.5 of gestation (reference value: 93.7 %); format: toxicity, organism-based; design: dose 283 mg/kg, route intraperitoneal; conditions: in vivo
# Mus musculus [7] = assay: Teratogenicity in SWV/Fnn mouse assessed as resorption at 141 mg/kg, ip on day 8.5 of gestation (reference value: 6.3 %); format: toxicity, organism-based; design: dose 141 mg/kg, route intraperitoneal; conditions: in vivo
# Mus musculus [8] = assay: Teratogenicity in SWV/Fnn mouse assessed as resorption at 283 mg/kg, ip on day 8.5 of gestation (reference value: 6.3 %); format: toxicity, organism-based; design: dose 283 mg/kg, route intraperitoneal; conditions: in vivo
# Hippocampus [9] = assay: Protection against kainic acid-induced spontaneous electrographic seizures in combined medial entorhinal cortex hippocampal brain slices of albino Sprague-Dawley rat assessed as burst duration at 100 uM after 1 week relative to control; format: functional
# Outline: (§1)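 Rat brain slices showing spontaneous bursting were exposed to 100 μM compound. Burst rate and burst duration were expressed as % of control ± SEM.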
# Hippocampus [10] = assay: Protection against kainic acid-induced spontaneous electrographic seizures in combined medial entorhinal cortex hippocampal brain slices of albino Sprague-Dawley rat assessed as burst rate at 100 uM after 1 week relative to control; format: functional; outline: as §1
# [11] = Neurotoxicity in po dosed albino Sprague-Dawley rat assessed as minimal motor impairment after 0.5 to 1 hr; format: toxicity, organism-based; conditions: in vivo
# Outline: (§2)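 Each test was run at the previously determined time to peak effect: 0.25–0.5 h after ip dosing, or 0.5–1 h after oral dosing. Groups of 4–8 animals received various doses until at least two points fell between 0% and 100% protection or minimal toxicity.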
# Rattus norvegicus [12] = assay: Anticonvulsant activity in po dosed albino Sprague-Dawley rat assessed as protection against maximal electroshock-induced seizures after 0.5 to 1 hr; format: functional; outline: as §2
# [13] = Neurotoxicity in ip dosed albino Sprague-Dawley rat assessed as minimal motor impairment after 0.25 to 0.5 hrs; format: toxicity, organism-based; conditions: in vivo; outline: as §2
# Rattus norvegicus [14] = assay: Anticonvulsant activity in ip dosed albino Sprague-Dawley rat assessed as protection against pilocarpine-induced behavioral seizures administered 30 mins post seizure measured after 0.25 to 0.5 hrs; format: functional
# Outline: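 Status epilepticus was induced in rats with lithium–pilocarpine. Compound was given ip 30 min after the first observed stage 3 or greater motor seizure. The read-out was prevention of further convulsive seizures across various doses in groups of 4–8 rats.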
# Rattus norvegicus [15] = assay: Anticonvulsant activity in ip dosed albino Sprague-Dawley rat assessed as protection against subcutaneous metrazol-induced seizures after 0.25 to 0.5 hrs; format: functional; outline: as §2
# Mus musculus [16] = assay: Anticonvulsant activity in ip dosed albino CF1 mouse assessed as protection against 32 mA-current- for 3 secs induced seizures after 0.25 to 0.5 hrs by 6Hz psychomotor seizure test; format: functional; outline: as §2
# Mus musculus [17] = assay: Anticonvulsant activity in ip dosed albino CF1 mouse assessed as protection against 44 mA-current- for 3 secs induced seizures after 0.25 to 0.5 hrs by 6Hz psychomotor seizure test; format: functional; outline: as §2
# [18] = Neurotoxicity in ip dosed albino CF1 mouse assessed as minimal motor impairment after 0.25 to 0.5 hrs; format: toxicity, organism-based; conditions: in vivo; outline: as §2
# Mus musculus [19] = assay: Anticonvulsant activity in ip dosed albino CF1 mouse assessed as protection against maximal electroshock-induced seizures after 0.25 to 0.5 hrs; format: functional; outline: as §2
# Mus musculus [20] = assay: Anticonvulsant activity in ip dosed albino CF1 mouse assessed as protection against subcutaneous metrazol-induced seizures after 0.25 to 0.5 hrs; format: functional; conditions: albino CF1, 0.5 h; outline: as §2
# [21] = Mean residence time in rat at 60 mg/kg, ip; format: ADME, organism-based; design: dose 60 mg/kg, route intraperitoneal; conditions: in vivo
# Outline: (§3)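 Naive rats got a single ip dose of 60 mg/kg, formulated in multisol (propylene glycol:alcohol:water for injection, 5:1:4). Plasma concentration–time profiles were followed, and PK parameters (t1/2, CL/F, Vz/F, AUC, Cmax, tmax, MRT) were derived from them.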
# [22] = Tmax in rat at 60 mg/kg, ip; format: ADME, organism-based; design: dose 60 mg/kg, route intraperitoneal; conditions: in vivo; outline: as §3
# [23] = AUC in rat at 60 mg/kg, ip; format: ADME, organism-based; design: dose 60 mg/kg, route intraperitoneal; conditions: plasma; outline: as §3
# [24] = Cmax in rat at 60 mg/kg, ip; format: ADME, organism-based; design: dose 60 mg/kg, route intraperitoneal; conditions: in vivo; outline: as §3
# [25] = Apparent volume of distribution […] in rat at 60 mg/kg, ip; format: ADME, organism-based; design: dose 60 mg/kg, route intraperitoneal; conditions: in vivo, read-out: Vz/F; outline: as §3
# [26] = Apparent clearance in rat at 60 mg/kg, ip; format: ADME, organism-based; design: dose 60 mg/kg, route intraperitoneal; conditions: in vivo; outline: as §3
# [27] = Terminal half life in rat at 60 mg/kg, ip; format: ADME, organism-based; design: dose 60 mg/kg, route intraperitoneal; conditions: in vivo, read-out: beta t1/2 (converted); outline: as §3
# [28] = Solubility of the compound in water; format: physicochemical
# [29] = Solubility of the compound in 5:1:4 solution of propylene glycol, alcohol and water; format: physicochemical
# Mus musculus [30] = assay: Teratogenicity in SWV/Fnn mouse assessed as resorption at 301 mg/kg, ip on day 8.5 of gestation (reference value: 6.3 %); format: toxicity, organism-based; design: dose 301 mg/kg, route intraperitoneal; conditions: in vivo
# Mus musculus [31] = assay: Teratogenicity in SWV/Fnn mouse assessed as normal fetuses at 301 mg/kg, ip on day 8.5 of gestation (reference value: 100 %); format: toxicity, organism-based; design: dose 301 mg/kg, route intraperitoneal; conditions: in vivo
# Mus musculus [32] = assay: Teratogenicity in SWV/Fnn mouse assessed as fetuses with neural tube defects at 181 mg/kg, ip on day 8.5 of gestation relative to vehicle-treated control; format: toxicity, organism-based; design: dose 181 mg/kg, route intraperitoneal; conditions: in vivo
# Mus musculus [33] = assay: Teratogenicity in SWV/Fnn mouse assessed as normal fetuses at 181 mg/kg, ip on day 8.5 of gestation (reference value: 100 %); format: toxicity, organism-based; design: dose 181 mg/kg, route intraperitoneal; conditions: in vivo
# Mus musculus [34] = assay: Teratogenicity in SWV/Fnn mouse assessed as live fetuses at 181 mg/kg, ip on day 8.5 of gestation (reference value: 93.7 %); format: toxicity, organism-based; design: dose 181 mg/kg, route intraperitoneal; conditions: in vivo
# Mus musculus [35] = assay: Teratogenicity in SWV/Fnn mouse assessed as resorption at 181 mg/kg, ip on day 8.5 of gestation (reference value: 6.3 %); format: toxicity, organism-based; design: dose 181 mg/kg, route intraperitoneal; conditions: in vivo
SMILES,Activity (Mus musculus [1]) [%],Activity (Mus musculus [2]) [%],Activity (Mus musculus [3]) [%],Activity (Mus musculus [4]) [%],Activity (Mus musculus [5]) [%],Activity (Mus musculus [6]) [%],Activity (Mus musculus [7]) [%],Activity (Mus musculus [8]) [%],Activity (Hippocampus [9]) [%],Activity (Hippocampus [10]) [%],TD50 [11] [mg/kg],ED50 (Rattus norvegicus [12]) [mg/kg],ED50 (Rattus norvegicus [14]) [mg/kg],ED50 (Mus musculus [16]) [mg/kg],ED50 (Mus musculus [17]) [mg/kg],TD50 [18] [mg/kg],MRT [21] [h],Tmax [22] [h],AUC [23] [ng·h/mL],Cmax [24] [ng/mL],also measured
CCC[C@H](C(N)=O)[C@@H](C)CC,0,0,100,100,94.2,92.5,5.8,7.5,45,109,124,48,94,27,59,126,1.8,0.5,32900,21700,TD50 [13]: 34 mg/kg; ED50 (Rattus norvegicus [15]): 14 mg/kg; ED50 (Mus musculus [19]): 75 mg/kg; ED50 (Mus musculus [20]): 69 mg/kg; Vd/F [25]: 3.9 L/kg; CL/F [26]: 30 mL/min/kg; half-life [27]: 1.5 h
CCCC(C(N)=O)C(C)CC (racemic),0,0,93,87,92.5,86.6,7.5,13.4,145,76,131,29,84,27,45,88,1.8,0.75,31300,14100,solubility [28]: 1.5 mg/mL; solubility [29]: 27 mg/mL; TD50 [13]: 49 mg/kg; ED50 (Rattus norvegicus [15]): 21 mg/kg; ED50 (Mus musculus [19]): 71 mg/kg; ED50 (Mus musculus [20]): 62 mg/kg; Vd/F [25]: 3 L/kg; CL/F [26]: 30 mL/min/kg; half-life [27]: 1.1 h
"CCC[C@@H](C(N)=O)[C@H](C)CC [(2R,3R)-SEC-BUTYLPROPYLACETAMIDE]",0,5.4,100,94.6,92.5,77.1,7.5,22.9,94,77,102,79,98,38,52,94,1.5,0.5,26400,18000,TD50 [13]: 34 mg/kg; ED50 (Rattus norvegicus [15]): 15 mg/kg; ED50 (Mus musculus [19]): 70 mg/kg; ED50 (Mus musculus [20]): 53 mg/kg; Vd/F [25]: 3.6 L/kg; CL/F [26]: 36.7 mL/min/kg; half-life [27]: 1.1 h
"CCC[C@@H](C(N)=O)[C@@H](C)CC [(2R,3S)-SEC-BUTYLPROPYLACETAMIDE]",0,0,100,100,91.6,93.5,8.4,6.5,78,97,79,72,135,29,51,67,2.2,1,15200,5300,TD50 [13]: 41 mg/kg; ED50 (Rattus norvegicus [15]): 15 mg/kg; ED50 (Mus musculus [19]): 95 mg/kg; ED50 (Mus musculus [20]): 93 mg/kg; Vd/F [25]: 7.2 L/kg; CL/F [26]: 65 mL/min/kg; half-life [27]: 1.3 h
"CCC[C@H](C(N)=O)[C@H](C)CC [(2S,3R)-SEC-BUTYLPROPYLACETAMIDE]",0,0,100,100,92.6,90.6,7.4,9.4,90,91,105,106,> 130,27,< 100,> 75,1.5,0.5,12600,8000,Vd/F [25]: 6.3 L/kg; CL/F [26]: 76.7 mL/min/kg; half-life [27]: 0.95 h
CCCC(CCC)C(=O)[O-].[Na+] [VALPROATE SODIUM],,,,,,,,,,,,,,,,,,,,,Activity (Mus musculus [30]): 13.6%; Activity (Mus musculus [31]): 99%; Activity (Mus musculus [32]): 0%; Activity (Mus musculus [33]): 100%; Activity (Mus musculus [34]): 92.3%; Activity (Mus musculus [35]): 7.7%
